In general, Tmax refers to the time at which the peak concentration occurs. As a reminder, the MRT inf is the average time that molecules of a dose stay in the body. Broadly, the half-life is the time in which the quantity being followed falls by half. By Cmax is commonly meant the maximum level reached in the sampled fluid or tissue. A word on the T/C: it is the result in the treated group divided by that in the control group, in per cent.

Data set [1] concerns Mus musculus. The experiment in a line: Antitumor activity evaluated as tumor weight on day 21 of Meth A Fibrosarcoma in BALB/c mice at a dose of 100 mg/kg administered intravenously on day 5. The note with it: route intravenous. In kind it is functional. In a few lines: (§1)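 Meth A cells, 5 × 10^5/mouse, inoculated subcutaneously on day 0 into 7 week old male BALB/c mice, five per group. A single intravenous injection on day 5; saline for controls. Tumours weighed on day 21. Doses in mg/kg expressed as free drug. Inhibition rate derived from tumour weight relative to the saline control group.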

In data set [2] the test system is Mus musculus. Put plainly: (§2) Inhibition rate of tumor growth at 25 mg/kg single iv administration against Meth A fibrosarcoma cells in BALB/c Mice. Type of data set: functional. In a few lines: as §1
Data set [3] is described as follows: Tmax at a dose of 4 mg/kg in Rat Plasma after iv administration. Also noted: dose 4 mg/kg, route intravenous. Type of data set: ADME, organism-based. In a few lines: (§3)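 Rats given a single iv dose via the right femoral vein after full recovery from anaesthesia, then a saline flush. Free drug dissolved in DMSO/10 mM H3PO4 (10/1); sodium salt in water. Blood (200 µL) drawn from a left femoral artery cannula at 2, 5, 10, 30 min and 1, 3, 5, 7 h. Plasma diluted in H3PO4 with camptothecin internal standard.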

Data set [4] has as its system Mus musculus. The experiment in a line: Antitumor activity evaluated as tumor weight on day 21 of Meth A Fibrosarcoma in BALB/c mice at a dose of 25 mg/kg administered intravenously on day 5. The note with it: route intravenous. Type of data set: functional. In short, it runs like this:
as §1

Data set [5] is described as follows: Mean residence time at a dose of 4 mg/kg in Rat Plasma after iv administration. Further details: dose 4 mg/kg, route intravenous. Type of data set: ADME, organism-based. In short, it runs like this: as §3
In data set [6] the test system is Mus musculus. The experiment in a line: Inhibition rate of tumor growth at 50 mg/kg single iv administration against Meth A fibrosarcoma cells in BALB/c Mice. Type of data set: functional. In short, it runs like this:
(§4)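 Male BALB/c mice, 7 weeks old (five per group), inoculated s.c. with Meth A cells at 5 × 10^5 cells/mouse on day 0. Single i.v. injection on day 5, doses expressed as free drug equivalent; control group given saline. Tumors weighed on day 21 (mean ± SD); inhibition rate derived from tumor weight relative to control.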

In data set [7] the test system is Mus musculus. The experiment in a line: Antitumor activity evaluated as tumor weight on day 21 of Meth A Fibrosarcoma in BALB/c mice at a dose of 50 mg/kg administered intravenously on day 5. The note with it: route intravenous. In kind it is functional. In a few lines: as §1
Data set [8] has as its system Mus musculus. Put plainly: Inhibition rate of tumor growth at 100 mg/kg single iv administration against Meth A fibrosarcoma cells in BALB/c Mice. In kind it is functional. In short, it runs like this: as §4
Data set [9] is filed under the species Rattus norvegicus. The experiment in a line: (§5) Area under curve of the compound was determined. In kind it is ADME, organism-based. The note with it: in vivo. In short, it runs like this: as §3
A short description of data set [10]: (§6) Half life at a dose of 4 mg/kg in Rat Plasma after iv administration. In kind it is ADME, organism-based. Also noted: dose 4 mg/kg, route intravenous. In a few lines:
as §3

Data set [11] in a line: Maximum plasma concentration at a dose of 4 mg/kg in Rat Plasma after iv administration. In kind it is ADME, organism-based. Also noted: dose 4 mg/kg, route intravenous. In a few lines:
as §3

For data set [12], the system named is Rattus norvegicus. Put plainly: Vdss at a dose of 4 mg/kg in Rat Plasma after iv administration. Type of data set: organism-based. Further details: dose 4 mg/kg. In short, it runs like this:
as §3

Data set [13] deals with Rattus norvegicus. The experiment in a line: CLtot at a dose of 4 mg/kg in Rat Plasma after iv administration. Type of data set: organism-based. Also noted: dose 4 mg/kg. In a few lines:
as §3

For data set [14], the species on record is Mus musculus. Put plainly: Ratio between mean survival days of treated group and control group. Type of data set: functional. In a few lines:
(§7)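 Female CDF1 mice inoculated intraperitoneally on day 0 with 1 × 10^6 P388 or P388/ADM (adriamycin-resistant, MDR-expressing) cells per mouse. Intravenous dosing on days 1, 5 and 9; doses listed are total mg/kg. Survival monitored for 40 days, reported as mean ± SD days. T/C% = (mean survival days of treated group / mean survival days of control group) × 100.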

Data set [15] relates to Mus musculus. The experiment in a line: Evaluated for survival time of P388 Leukemia implanted female CDF1 Mice at a dose of 25 mg/kg. Type of data set: functional. In a few lines: as §7
For data set [16], the system named is Mus musculus. The experiment in a line: Evaluated for survival time of P388/ADM Leukemia implanted female CDF1 Mice at a dose of 25 mg/kg.
The nature of data set [17]: as §5. In kind it is ADME. In a few lines:
(§8)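 Rats given a single i.v. dose via right femoral vein after recovery from anesthesia, then saline flush. Blood drawn from left femoral artery cannula at 2, 5, 10, 30 min and 1, 3, 5, 7 h. Plasma diluted in 0.146 M H3PO4 with CPT internal standard, then on-line SPE and C18 HPLC with fluorescence detection (ex 390/em 513 nm). LOQ 2 ng/mL. Noncompartmental analysis; AUCinf by trapezoidal rule with extrapolation; n = 1–2 rats.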

Data set [18] is described as follows: as §6. Also noted: dose 4 mg/kg, route intravenous. Type of data set: ADME, organism-based. In short, it runs like this:
as §8
This is another data set of the same source.

In data set [19] the test system is Mus musculus. Put plainly: Evaluated for survival time of P388 Leukemia implanted female CDF1 Mice at a dose of 100 mg/kg. Type of data set: functional. In a few lines:
as §7

Data set [20] relates to Mus musculus. The experiment in a line: Evaluated for survival time of P388/ADM Leukemia implanted female CDF1 Mice at a dose of 100 mg/kg. In kind it is functional. In short, it runs like this:
as §7

Data set [21] relates to Mus musculus. The experiment in a line: Ratio between mean survival days of treated group and control group at a dose of 25 mg/kg. Type of data set: functional. In short, it runs like this: as §7
Data set [22] relates to Mus musculus. The description is as §2. Type of data set: functional. In short, it runs like this: as §4
The source holds these as a separate data set.

The subject of data set [23] is Mus musculus. The experiment in a line: Ratio between mean survival days of treated group and control group at a dose of 100 mg/kg. Type of data set: functional. In a few lines: as §7
The subject of data set [24] is Mus musculus. Put plainly: Ratio between mean survival days of treated group and control group at a dose of 50 mg/kg. In kind it is functional. In a few lines:
as §7

Data set [25] has as its system Mus musculus. Put plainly: Evaluated for survival time of P388/ADM Leukemia implanted female CDF1 Mice at a dose of 50 mg/kg. Type of data set: functional. In a few lines:
as §7

Data set [26] concerns Mus musculus. Put plainly: Evaluated for survival time of P388 Leukemia implanted female CDF1 Mice at a dose of 50 mg/kg. In kind it is functional. In a few lines:
as §7

“And” between values parts separate entries of the source, which are not always exact repeats. Equal values may be shown once.

For the molecule `CCc1c2c(nc3ccc(N)cc13)-c1cc3c(c(=O)n1C2)COC(=O)[C@]3([O-])CC.[Na+]`, the Antitumor activity is on record as 0.88 g in the data set on Mus musculus [1], 0.93 g with Mus musculus [4] and 0.88 g in the data set with Mus musculus [7]. Moreover, the Inhibition rate in the data set with Mus musculus [2] came out at 62.3%; in the data set on Mus musculus [6], 64%; in the data set on Mus musculus [8], 69.3%. For the same molecule, the time to peak (Tmax) in [3] is 2 min. Further, in data set [5], the mean residence time (MRT inf) is 1.09 h. In addition, the AUC inf in the data set listed under Rattus norvegicus [9] is 1.71 µg/h/mL. Further, in data set [10], the half-life was 2.26 h. The molecule further returned a Cmax in data set [11] of 10500 ng/mL.
Regarding `CCc1c2c(nc3ccc(N)cc13)-c1cc3c(c(=O)n1C2)COC(=O)[C@]3(O)CC` [listing 1 of 2 here], the Vdss in the data set with Rattus norvegicus [12] is 2.65 L/kg and 2.37 L/kg. The CL (mL.min-1.kg-1) in the data set with Rattus norvegicus [13] is 40.3 and 34.5.
As to `COc1cccc2c1C(=O)c1c(O)c3c(c(O)c1C2=O)C[C@@](O)(C(=O)CO)C[C@@H]3O[C@H]1C[C@H](N)[C@H](O)[C@H](C)O1` [DOXORUBICIN], in the data set filed under Mus musculus [14], the T/C was 261% and 102%. Further, the Activity in the data set with Mus musculus [15] came out at 20 days; in the data set with Mus musculus [16] it was 9.8 days.
Take `CCc1c2c(nc3ccc(N)cc13)-c1cc3c(c(=O)n1C2)COC(=O)[C@]3(O)CC` [listing 2 of 2 here]: the Tmax in data set [3] was 2 min. Also, in [5], the mean residence time MRT inf is 1.09 h. In data set [17], the AUC inf was found to be 2.08 µg/h/mL. The molecule also had a half-life in data set [18] of 2.25 h. The Cmax in [11] came to 10500 ng/mL.
As to `CCc1c2c(nc3ccc(OC(=O)N4CCC(N5CCCCC5)CC4)cc13)-c1cc3c(c(=O)n1C2)COC(=O)[C@]3(O)CC` [IRINOTECAN], the Antitumor activity in the data set with Mus musculus [1] is 1.16 g; in the data set on Mus musculus [22], 49.5%; with Mus musculus [4] it was 1.24 g; in the data set on Mus musculus [7], 1.31 g. Also, the Survival time came out at 17.5 days in the data set on Mus musculus [19], 15.7 days in the data set on Mus musculus [20], 14.7 days in the data set with Mus musculus [25] and 14.5 days with Mus musculus [26]. Moreover, the T/C in the data set with Mus musculus [21] is 172% and 129%; in the data set with Mus musculus [23], 228%; in the data set on Mus musculus [24], 189%. For the same molecule, the results for the Inhibition rate with Mus musculus [6] and with Mus musculus [8] were 46.6% and 52.7%, respectively.
